Assay results reported in ChEMBL document CHEMBL3739352, “Anticonvulsant activity, crystal structures, and preliminary safety evaluation of N-trans-cinnamoyl derivatives of selected (un)modified aminoalkanols” (Eur J Med Chem, 2016).
Active and inactive are the calls of the source. No cut-off for these calls is given here.

Experiments:
Salmonella typhimurium [1] = assay: Mutagenicity in Salmonella typhimurium TA100 assessed as number of revertants at 20 ug/plate by Ames test (reference value: 77 +/-4); format: toxicity, organism-based; details: salmonella enterica subsp. enterica serovar typhimurium
How it was run: (§1)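 Salmonella TA100 preincubation Ames assay: overnight-type 12 h broth culture at 37 °C, compound in DMSO at final 4–1000 per plate, top agar with trace histidine, glucose minimal agar, 48 h at 37 °C. Revertant colonies per plate were counted, with a DMSO negative control and a sodium azide positive control. Three independent repetitions were run.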

Salmonella typhimurium [2] = assay: Mutagenicity in Salmonella typhimurium TA98 assessed as mutagenic index at 20 ug/plate by Ames test; format: toxicity, organism-based; details: salmonella enterica subsp. enterica serovar typhimurium
Salmonella typhimurium [3] = assay: Mutagenicity in Salmonella typhimurium TA98 assessed as number of revertants at 100 ug/plate by Ames test (reference value: 23 +/- 3); format: toxicity, organism-based; details: salmonella enterica subsp. enterica serovar typhimurium
Salmonella typhimurium [4] = assay: Mutagenicity in Salmonella typhimurium TA1535 assessed as assessed as mutagenic index at 4 ug/plate by Ames test; format: toxicity, organism-based; details: salmonella enterica subsp. enterica serovar typhimurium
How it was run: (§2)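 Ames preincubation test. Strain culture was grown 12 h at 37 °C in nutrient broth, then mixed with compound in DMSO (final 4, 20, 100, 500, 1000 per plate) and buffer in top agar with trace histidine. This was plated on glucose minimal agar for 48 h at 37 °C. Mutagenic index = revertants with compound / DMSO control revertants, from three independent repeats.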

Salmonella typhimurium [5] = assay: Mutagenicity in Salmonella typhimurium TA100 assessed as mutagenic index at 20 ug/plate by Ames test; format: toxicity, organism-based; details: salmonella enterica subsp. enterica serovar typhimurium; how it was run: as §2
Salmonella typhimurium [6] = assay: Mutagenicity in Salmonella typhimurium TA98 assessed as mutagenic index at 100 ug/plate by Ames test; format: toxicity, organism-based; details: salmonella enterica subsp. enterica serovar typhimurium
Mus musculus [7] = assay: Neurotoxicity in albino Carworth Farms No.1 mouse at 100 mg/kg, ip after 4 hrs by rotarod test; format: toxicity, organism-based; details: in vivo
How it was run: (§3)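 Mice (albino Carworth Farms No.1) were dosed i.p. at 30, 100 or 300 mg/kg in 0.5% methylcellulose. They were tested 0.5 and 4 h later on a 1-inch knurled rod rotating at 6 rpm. Neurotoxicity was scored if a mouse could not stay on the rod for at least 1 min in each of three trials. Results are given as animals toxic/animals tested, with deaths noted.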

Mus musculus [8] = assay: Anticonvulsant activity in albino Carworth Farms No.1 mouse assessed as protection against subcutaneous dosed pentetrazol-induced seizures at 300 mg/kg, ip after 4 hrs; format: functional, organism-based
How it was run: (§4)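 Mouse i.p. screen in Carworth Farms No.1 albino mice at 30, 100 or 300 mg/kg in 0.5% methylcellulose. Testing was at 0.5 and 4 h after injection, by maximal electroshock or by subcutaneous pentetrazol challenge. Scoring was number protected / number used.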

Salmonella typhimurium [9] = assay: Mutagenicity in Salmonella typhimurium TA100 assessed as number of revertants at 100 ug/plate by Ames test (reference value: 77 +/-4); format: toxicity, organism-based; details: salmonella enterica subsp. enterica serovar typhimurium; how it was run: as §1
Salmonella typhimurium [10] = assay: Mutagenicity in Salmonella typhimurium TA100 assessed as mutagenic index at 100 ug/plate by Ames test; format: toxicity, organism-based; details: salmonella enterica subsp. enterica serovar typhimurium; how it was run: as §2
Salmonella typhimurium [11] = assay: Mutagenicity in Salmonella typhimurium TA98 assessed as number of revertants at 1000 ug/plate by Ames test (reference value: 23 +/- 3); format: toxicity, organism-based; details: salmonella enterica subsp. enterica serovar typhimurium
Mus musculus [12] = assay: Neurotoxicity in albino Carworth Farms No.1 mouse at 100 mg/kg, ip after 0.5 hrs by rotarod test; format: toxicity, organism-based; details: in vivo; how it was run: as §3
Salmonella typhimurium [13] = assay: Mutagenicity in Salmonella typhimurium TA98 assessed as number of revertants at 20 ug/plate by Ames test (reference value: 23 +/- 3); format: toxicity, organism-based; details: salmonella enterica subsp. enterica serovar typhimurium
Salmonella typhimurium [14] = assay: Mutagenicity in Salmonella typhimurium TA100 assessed as assessed as mutagenic index at 1000 ug/plate by Ames test; format: toxicity, organism-based; details: salmonella enterica subsp. enterica serovar typhimurium; how it was run: as §2
[15] = Lipophilicity of the compound at 1 mg/ml by RT-TLC analysis relative to 0% methanol; format: physicochemical; details: methanol/water
How it was run: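 Reversed-phase TLC used methanol–water mobile phases of 95–65% methanol. Compounds were applied from 1 mg/mL methanol solutions after 1 h chamber saturation, with UV detection. RM = log(1/Rf − 1) was calculated at each methanol level and extrapolated linearly (RM = RM0 + bC) to 0% methanol to give RM0.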

[16] = Lipophilicity of the compound using 85% methanol in water at 1 mg/ml by RT-TLC analysis; format: physicochemical; details: buffer
How it was run: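 Reversed-phase TLC with a methanol–water mobile phase at the stated methanol content (v/v). Compounds were spotted from 1 mg/mL methanol solutions after 1 h chamber saturation and located under UV light. Rf was measured and RM = log(1/Rf − 1) calculated.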

Salmonella typhimurium [17] = assay: Mutagenicity in Salmonella typhimurium TA98 assessed as mutagenic index at 4 ug/plate by Ames test; format: toxicity, organism-based; details: salmonella enterica subsp. enterica serovar typhimurium
Salmonella typhimurium [18] = assay: Mutagenicity in Salmonella typhimurium TA1535 assessed as assessed as mutagenic index at 500 ug/plate by Ames test; format: toxicity, organism-based; details: salmonella enterica subsp. enterica serovar typhimurium
Mus musculus [19] = assay: Anticonvulsant activity in albino Carworth Farms No.1 mouse assessed as protection against maximal electroshock-induced seizures at 30 mg/kg, ip after 4 hrs; format: functional, organism-based; how it was run: as §4
Rattus norvegicus [20] = assay: Neurotoxicity in Sprague-Dawley rat at 30 mg/kg, po after 1 hr; format: toxicity, organism-based; details: in vivo
How it was run: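 Sprague-Dawley rats were given 30 mg/kg orally in 0.5% methylcellulose. Neurotoxicity was checked at 0.25, 0.5, 1.0, 2.0 and 4 h after dosing. Results are given as number of rats showing neurotoxicity/number tested.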

Rattus norvegicus [21] = assay: Anticonvulsant activity in Sprague-Dawley rat assessed as protection against maximal electroshock-induced seizures at 30 mg/kg, po after 4 hrs; format: functional, organism-based
How it was run: (§5)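 Sprague-Dawley rats were given 30 mg/kg p.o. in 0.5% methylcellulose. Maximal electroshock was applied at 0.25, 0.5, 1.0, 2.0 and 4 h after dosing. Results are reported as number of rats protected / number tested.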

Rattus norvegicus [22] = assay: Anticonvulsant activity in Sprague-Dawley rat assessed as protection against maximal electroshock-induced seizures at 30 mg/kg, po after 2 hrs; format: functional, organism-based; how it was run: as §5
Rattus norvegicus [23] = assay: Anticonvulsant activity in Sprague-Dawley rat assessed as protection against maximal electroshock-induced seizures at 30 mg/kg, po after 0.5 hrs; format: functional, organism-based; how it was run: as §5
Rattus norvegicus [24] = assay: Anticonvulsant activity in Sprague-Dawley rat assessed as protection against maximal electroshock-induced seizures at 30 mg/kg, po after 0.25 hrs; format: functional, organism-based; how it was run: as §5
Rattus norvegicus [25] = assay: Anticonvulsant activity in Sprague-Dawley rat assessed as protection against maximal electroshock-induced seizures at 30 mg/kg, po after 1 hr; format: functional, organism-based; how it was run: as §5
in vitro [26] = details: human, HepG2 cells
Mus musculus [27] = assay: Anticonvulsant activity in albino Carworth Farms No.1 mouse assessed as protection against 6-Hz electroshock-induced seizures at 100 mg/kg, ip after 0.25 hrs; format: functional, organism-based
How it was run: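 Carworth Farms No.1 albino mice were dosed i.p. at 100 mg/kg (0.5% methylcellulose solution or suspension). 6-Hz seizures were induced at 32 mA at 0.25, 0.5, 1.0, 2.0 and 4 h after injection. Results are given as animals protected / animals tested.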

[28] = Hepatotoxicity against human HepG2 cells assessed as cell viability at 100 uM after 24 hrs by MTT assay relative to control
in vitro [29] = details: human, HepG2 cells; remark: listed apart in the source
[30] = Neurotoxicity in ip dosed albino Carworth Farms No.1 mouse after 0.25 hrs by rotarod test; format: toxicity, organism-based; details: in vivo

Row | SMILES | Activity (Salmonella typhimurium [1]) | Activity_index (Salmonella typhimurium [2]) | Activity (Salmonella typhimurium [3]) | Activity_index (Salmonella typhimurium [4]) | Activity_index (Salmonella typhimurium [5]) | Activity_index (Salmonella typhimurium [6]) | Activity (Mus musculus [7]) | Activity (Mus musculus [8]) | Activity (Salmonella typhimurium [9]) | Activity_index (Salmonella typhimurium [10]) | Activity (Salmonella typhimurium [11]) | Activity (Mus musculus [12]) | Activity (Salmonella typhimurium [13]) | Activity_index (Salmonella typhimurium [14]) | Rm [15] | Rm [16] | Activity_index (Salmonella typhimurium [17]) | Activity_index (Salmonella typhimurium [18]) | Activity (Mus musculus [19]) | Activity (Rattus norvegicus [20]) | also measured
1 | CCC(CO)NC(=O)/C=C/c1ccccc1 (racemic) | 62 | 1 | 22 | 1.1 | 0.8 | 1 | Non-toxic | inactive | 64 | 0.8 | 19 | Non-toxic | 24 | 0.8 | 2.093 | -0.29 | 0.9 | 1.3 | inactive | – | –
2 | O=C(/C=C/c1ccccc1)N1CCC(O)CC1 | 68 | 0.8 | 17 | 0.5 | 0.9 | 0.7 | Non-toxic | – | 76 | 1 | 20 | Non-toxic | 19 | 0.9 | 2.579 | -0.23 | 1 | 0.8 | inactive | Non-toxic | Activity (Rattus norvegicus [21]): inactive; Activity (Rattus norvegicus [22]): inactive; Activity (Rattus norvegicus [23]): inactive; Activity (Rattus norvegicus [24]): inactive; Activity (Rattus norvegicus [25]): inactive
3 | CCC(O)CNC(=O)/C=C/c1ccccc1 (racemic) | 64 | 0.9 | 21 | 0.9 | 0.8 | 0.9 | Non-toxic | inactive | 62 | 0.8 | 25 | Non-toxic | 20 | 0.9 | 1.937 | -0.25 | 0.9 | 0.7 | inactive | Non-toxic | Activity (Rattus norvegicus [21]): inactive; Activity (Rattus norvegicus [22]): inactive; Activity (Rattus norvegicus [24]): Active; viability at 24 h, 100 µM (in vitro [26]): 89%; Activity (Mus musculus [27]): Active; Activity (Rattus norvegicus [25]): inactive; viability at 24 h, 100 µM [28]: 85.9%; viability at 24 h, 10 µM (in vitro [29]): 98%
4 | CC(CO)NC(=O)/C=C/c1ccccc1 (racemic) | 62 | 0.9 | 21 | 1.5 | 0.8 | 0.9 | Non-toxic | inactive | 71 | 0.9 | 18 | Non-toxic | 20 | 0.9 | 1.39 | -0.39 | 0.9 | 0.8 | inactive | Non-toxic | TD50 at 0.25 h [30]: 223 mg/kg; Activity (Rattus norvegicus [21]): inactive; Activity (Rattus norvegicus [22]): inactive; Activity (Rattus norvegicus [23]): inactive; Activity (Rattus norvegicus [24]): inactive; viability at 24 h, 100 µM (in vitro [26]): 89%; Activity (Rattus norvegicus [25]): inactive; viability at 24 h, 100 µM [28]: 92.2%; viability at 24 h, 10 µM (in vitro [29]): 98%
5 | O=C(/C=C/c1ccccc1)N[C@H]1CCCC[C@@H]1O (racemic) | 79 | 0.9 | 20 | 0.5 | 1 | 0.9 | Non-toxic | inactive | 72 | 0.9 | 18 | Toxic | 21 | 0.9 | 2.054 | -0.18 | 1 | 0.7 | inactive | – | –
